rCAG binder – molecules binding r(CAG) RNA repeats; 1.3% of 370,000 active; AID 651821; inhibition, % at 3 µM; r(CAG) RNA repeat, TO-PRO-1 dye displacement fluorescence;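 active means inhibition above the plate cutoff, the mean of all test compounds on that plate plus 3 SD, cut at about 35% in these data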;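 further: higher means more dye released from RNA so lower well fluorescence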
NR2E3 ag-1 – human photoreceptor-specific nuclear receptor agonism. Q9Y5X4. CHO-S Gal4-NCOR/VP16-NR2E3 two-hybrid, luciferase. inhibition of corepressor binding, % at 3.98 µM. 0.35% of 360,000 active. AID 602229;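 active means inhibition above the mean of all tested compounds plus 3 SD, cut at about 70% in these data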;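 further: higher means lower luciferase signal from less NR2E3 corepressor binding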
Target sequence (Q9Y5X4 whole entry, looked up, the tested form may be a part): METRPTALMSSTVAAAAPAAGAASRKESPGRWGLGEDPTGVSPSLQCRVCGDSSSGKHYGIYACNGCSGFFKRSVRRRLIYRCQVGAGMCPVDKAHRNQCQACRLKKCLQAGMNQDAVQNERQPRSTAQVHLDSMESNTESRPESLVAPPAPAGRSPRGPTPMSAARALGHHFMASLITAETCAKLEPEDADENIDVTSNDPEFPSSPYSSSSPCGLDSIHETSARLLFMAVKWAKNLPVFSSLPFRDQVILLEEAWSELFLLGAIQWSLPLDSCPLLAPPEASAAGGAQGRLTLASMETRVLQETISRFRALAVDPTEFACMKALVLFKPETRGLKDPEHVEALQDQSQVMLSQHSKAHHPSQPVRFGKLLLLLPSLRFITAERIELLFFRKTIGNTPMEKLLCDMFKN
NR2E3 ag-2 – agonists of human nuclear receptor NR2E3. Q9Y5X4. AID 2300. 0.12% of 320,000 active. GST-NR2E3/biotin-RetCOR TR-FRET, 1536-well. inhibition of corepressor binding, % at 4.78 µM;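 active means percent inhibition above the cutoff of mean plus 3 SD of all tested compounds, set per screening campaign, cut at about 20% in these data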
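Material: NR2E3–RetCOR corepressor complex | Quantity: 1.35 nM GST-tagged NR2E3 final | Schedule: 5 h at 4 °C | Replication: Singlicate compound wells | Reagent: RetCOR corepressor, biotinylated, 7 nM | Controls: Biotin wells as high control, 0.6% DMSO wells as low control | Signal: TR-FRET, Eu(K)-anti-GST donor, streptavidin-D2 acceptor, ex 340, em 617/671 nm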
Rev-erbA mod – Rev-erb alpha (human) modulation; 0.79% of 370,000 active; P20393; activity, % at 10 µM; Rev-erbα–FITC-DNA binding, fluorescence polarization, 90 min; AID 1259318;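 active means activity above about 14%, limit read from the data; passing the limit was not always enough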
PG9 Ab binder – PG9 antibody binding by small molecule. TR-FRET gp120-PG9 antibody binding. inhibition, % at 6.7 µM. 0.43% of 360,000 active. AID 624416; in the data active means inhibition above about 8.5%
NR2E3 ag confirm – confirmation of human NR2E3 nuclear receptor agonists; shares compounds with NR2E3 ag-2; cell-free NR2E3 corepressor release, TR-FRET, 5 h; activation (reported as inhibition), % at 3.98 µM; 39% of 360 active; AID 2379; in the data active means activation above about 20%
PPARg-NCOR2 ctr – releases PPARgamma from NCOR2 in NR2E3 counter-screen; AID 504787; TR-FRET PPARg-NCOR2 coregulator interaction, biochemical; shares compounds with NR2E3 ag-2; 45% of 360 active; inhibition, % at 3.98 µM; in the data active means inhibition above about 20%
Of the large screens only hits and unclear results are named; the others gave an inactive call (follow-up assays come after a bar, where shown). This is a sample that favours compounds with a hit; in the whole collection about 2.6% have one here.

CCOC(=O)N1CCC(NC(=O)CCC(=O)N2CCOc3ccccc32)CC1	PG9 Ab binder 15.3
Cc1nn(C)c(C)c1S(=O)(=O)N(CC(=O)Nc1ccc2c(c1)OCO2)c1ccc(C(C)C)cc1	PG9 Ab binder 14.1
CCOc1ccc(NC(=S)Nc2ccc3nsnc3c2)cc1	NR2E3 ag-2 31.4 | NR2E3 ag confirm inactive | PPARg-NCOR2 ctr inactive
C=CCOc1cccc(C2C(C(=O)c3ccc(C)o3)=C(O)C(=O)N2Cc2ccncc2)c1 (stereo not given)	PG9 Ab binder 10.7
COc1ccc(Cn2ccc3ccc(-c4ccc5ccn(C(=O)c6ccccc6)c5c4)cc32)cc1	none (no result: NR2E3 ag-1, NR2E3 ag-2, PG9 Ab binder)
Cc1onc(-c2ccccc2)c1C(=O)N[C@H]1C(=O)N2[C@@H]1SC(C)(C)[C@@H]2C(=O)O	none (no result: rCAG binder, NR2E3 ag-1, NR2E3 ag-2, PG9 Ab binder)
O=C(O)CSc1c(Cl)c(=O)oc2ccc(Cl)cc12	none (no result: NR2E3 ag-2)
Oc1ccc(-c2n[nH]c(C(F)(F)F)c2-c2ccccc2)c(O)c1	NR2E3 ag-1 76.3
COc1ccccc1CNC(=O)COC(=O)c1cc(C)nc2ccccc12	none (no result: NR2E3 ag-2)
CCn1c(/C=C/c2c(C)n(CC)c3ccccc23)nc2ccccc2c1=O	none
N#Cc1c(SCC(=O)Nc2cccc(F)c2)sc2c(O)cc(=O)[nH]c12	rCAG binder 60.7
COc1ccc(NS(=O)(=O)c2cccc(C(=O)N3CCN(Cc4ccc5c(c4)OCO5)CC3)c2)cc1	none
Oc1nc(Nc2cccc(Cl)c2)sc1/C=C1\C=Nc2ccccc21	rCAG binder 55.3
COc1cccc(NC(=O)CSc2nnc(-c3ccco3)c(-c3ccco3)n2)c1	rCAG binder 61.0
CC(C)NC(=O)N1Cc2cc(C(=O)NC3CCC3)nc(-c3cccc(-c4cncnc4)c3)c2[C@H]1CCO	none (no result: NR2E3 ag-2)
COc1cccc2cc(C(=O)C3=C(O)C(=O)N(CCN4CCOCC4)C3c3cccs3)oc12 (stereo not given)	NR2E3 ag-2 23.8 | NR2E3 ag confirm 21.2 | PPARg-NCOR2 ctr inactive
CC(C)(C)C(=O)CSc1nc2c(c(-c3cccs3)c1C#N)CCC2	NR2E3 ag-2 21.1 | NR2E3 ag confirm inactive | PPARg-NCOR2 ctr inactive
COC(=O)c1cc(C)nc2c1C(=O)C(=O)C=C2N1CCOCC1	NR2E3 ag-2 38.4 | NR2E3 ag confirm 43.4 | PPARg-NCOR2 ctr 57.1
O=C(Nc1ccccc1C(F)(F)F)NC1(C(=O)N2CCOCC2)CCCCC1	rCAG binder 71.9 (no result: NR2E3 ag-2)
O=c1[nH]c(Nc2ccccc2)cc2ccccc12	NR2E3 ag-2 27.3 | NR2E3 ag confirm inactive | PPARg-NCOR2 ctr inactive
O=C(CSc1nc2[nH]c(=O)cc(O)c2s1)Nc1cc(Cl)cc(Cl)c1	none
COc1ccc(NC(=S)Nc2ccc3nsnc3c2)cc1	NR2E3 ag-2 28.7 | NR2E3 ag confirm inactive | PPARg-NCOR2 ctr inactive
CS(=O)(=O)Nc1ccc(-c2n[nH]c(=S)n2-c2ccccc2)cc1	NR2E3 ag-2 26.8 | NR2E3 ag confirm inactive | PPARg-NCOR2 ctr inactive
COc1ccc(C(=O)Nc2nnc([C@@H]3C[C@H](O)[C@@H](CO)O3)s2)cc1	none (no result: NR2E3 ag-2)
CC(=O)Nc1ccc(NC(=O)CSC2=NS(=O)(=O)c3cc(Cl)ccc3N2)cc1	none
O=C(CSc1ccc(-c2ccc(Cl)cc2)nn1)N1CCCc2ccccc21	none
COc1cc(F)ccc1-c1csc(C(O)c2ccccc2)n1 (stereo not given)	none (no result: NR2E3 ag-2)
CC(=O)c1ccc(NS(=O)(=O)c2ccc(C)cc2)cc1	none
CC(=O)c1cccc(NC(=O)CCn2c(=O)oc3ccccc32)c1	none
C=CCn1c(SCC(=O)NC23CC4CC(CC(C4)C2)C3)nc2cc(C(=O)O)ccc2c1=O	rCAG binder 34.5
Cc1ccc(Nc2cc(C)nn2-c2nc(C)cc(C)n2)cc1	NR2E3 ag-1 94.3
O=C1C(Cl)=C(N2CCCCC2)C(=O)C(Cl)=C1c1cnc(N2CCCCC2)s1	none (no result: rCAG binder, NR2E3 ag-2, Rev-erbA mod, PG9 Ab binder)
CN1CCCN(S(=O)(=O)c2ccc3c(c2)n(C)c(=O)c(=O)n3C)CC1	none (no result: NR2E3 ag-1, NR2E3 ag-2, PG9 Ab binder)
Cc1ccc(NC(=O)CSc2nnc(-c3ccco3)c(-c3ccco3)n2)cc1	rCAG binder 41.5
Cc1ccc(NC(=O)c2sc3nc(C)cc(C)c3c2N)cc1	none
COc1ccc(/C(O)=C/C(=O)C(=O)NNC(=O)C(O)(c2ccccc2)c2ccccc2)cc1	rCAG binder 44.3
Oc1ccc(C=NNC(=S)Nc2ccccc2)nc1	none (no result: NR2E3 ag-2)
Oc1cccc(Nc2nc(O)c(/C=C3\C=Nc4ccccc43)s2)c1	rCAG binder 47.9
CC(C)N(C(=O)Nc1ccc2nsnc2c1)C(C)C	NR2E3 ag-2 38.2 (no result: NR2E3 ag-1) | NR2E3 ag confirm inactive | PPARg-NCOR2 ctr inactive
Cc1cccc(C2C3=C(Nc4[nH]n(-c5ccccc5)c(=O)c42)c2ccccc2C3=O)c1 (stereo not given)	rCAG binder 68.1 (no result: NR2E3 ag-2)
Cc1ccc(Nc2cc(C)nn2-c2nc(C)cc(=O)[nH]2)cc1	NR2E3 ag-1 108.6 (no result: rCAG binder, Rev-erbA mod, PG9 Ab binder)
CC(=O)O[C@]1(C(C)=O)CCC2C3C=C(Cl)C4=CC(=O)CC[C@]4(C)C3CC[C@@]21C (stereo not given in full)	none (no result: rCAG binder, NR2E3 ag-1, NR2E3 ag-2, PG9 Ab binder)
CCOc1cccc(C2C(C(=O)c3ccc(C)o3)=C(O)C(=O)N2Cc2ccncc2)c1 (stereo not given)	NR2E3 ag-2 26.3 | NR2E3 ag confirm inactive | PPARg-NCOR2 ctr inactive
Cc1ccc(C)n1-c1ccc(C(=O)O)cc1	NR2E3 ag-2 23.4 (no result: rCAG binder, NR2E3 ag-1, Rev-erbA mod, PG9 Ab binder) | NR2E3 ag confirm inactive | PPARg-NCOR2 ctr inactive
Cc1ccc(NC(=O)COc2ccc(N(C)S(=O)(=O)c3ccc(F)cc3)cc2)cc1	none
COc1ccc(C(O)Cc2nccn2C)cc1 (stereo not given)	none
Cc1ccc(S(=O)(=O)n2ccc3c(OCCOCCSCC(NC(=O)OC(C)(C)C)C(=O)O)cccc32)cc1 (stereo not given)	rCAG binder 47.7
COc1ccc(S(=O)(=O)Nc2ccccc2C(=O)NCc2ccco2)cc1Br	rCAG binder 43.3

Screening data as filed in PubChem.
